Experimental data published in ChEMBL document CHEMBL1275521, “Fluoroquinolone enhances the mutation frequency for meropenem-selected carbapenem resistance in Pseudomonas aeruginosa, but use of the high-potency drug doripenem inhibits mutant formation” (2008).
In brackets after ≈: the same amount, converted by molar mass.

What follows are compounds tested on Pseudomonas aeruginosa (assay: Antimicrobial activity against Pseudomonas aeruginosa PAO1 KTL1 harboring oprD, mexAB-oprM gene after 18 hrs by agar dilution method). Details: PAO1 KTL1, 18 h.
Type: functional

Compound	MIC
CC(C)(O/N=C(\C(=O)N[C@@H]1C(=O)N2C(C(=O)[O-])=C(C[n+]3ccccc3)CS[C@H]12)c1csc(N)n1)C(=O)O [CEFTAZIDIME]	6.3 µg/mL (≈ 11.5 µM)
C[C@@H](O)[C@H]1C(=O)N2C(C(=O)O)=C(S[C@@H]3CN[C@H](CNS(N)(=O)=O)C3)[C@H](C)[C@H]12 [DORIPENEM]	1.6 µg/mL (≈ 3.8 µM)

The compounds below were run on Pseudomonas aeruginosa (assay: Antimicrobial activity against Pseudomonas aeruginosa GP4KT11 harboring oprD gene after 18 hrs by agar dilution method). Details: GP4KT11, 18 h.

Compound	MIC
CC(C)(O/N=C(\C(=O)N[C@@H]1C(=O)N2C(C(=O)[O-])=C(C[n+]3ccccc3)CS[C@H]12)c1csc(N)n1)C(=O)O [CEFTAZIDIME]	1.6 µg/mL (≈ 2.93 µM)
C[C@@H](O)[C@H]1C(=O)N2C(C(=O)O)=C(S[C@@H]3CN[C@H](CNS(N)(=O)=O)C3)[C@H](C)[C@H]12 [DORIPENEM]	1.6 µg/mL (≈ 3.8 µM)

The compounds below were run on Pseudomonas aeruginosa (assay: Antimicrobial activity against wild-type Pseudomonas aeruginosa GP62 after 18 hrs by agar dilution method). Details: GP62, 18 h.
Type: functional
Procedure, shortened: (§1)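 MICs by agar dilution following CLSI guidelines; plates incubated 18 h at 37°C.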

Compound	MIC
CC(C)(O/N=C(\C(=O)N[C@@H]1C(=O)N2C(C(=O)[O-])=C(C[n+]3ccccc3)CS[C@H]12)c1csc(N)n1)C(=O)O [CEFTAZIDIME]	1.6 µg/mL (≈ 2.93 µM)
C[C@@H](O)[C@H]1C(=O)N2C(C(=O)O)=C(S[C@@H]3CN[C@H](CNS(N)(=O)=O)C3)[C@H](C)[C@H]12 [DORIPENEM]	0.1 µg/mL (≈ 0.238 µM)

These compounds were tested on Pseudomonas aeruginosa (assay: Antimicrobial activity against Pseudomonas aeruginosa GP4KT111 harboring oprD,mexAB-oprM gene after 18 hrs by agar dilution method). Details: GP4KT111, 18 h.
Type: functional

Compound	MIC
CC(C)(O/N=C(\C(=O)N[C@@H]1C(=O)N2C(C(=O)[O-])=C(C[n+]3ccccc3)CS[C@H]12)c1csc(N)n1)C(=O)O [CEFTAZIDIME]	6.3 µg/mL (≈ 11.5 µM)
C[C@@H](O)[C@H]1C(=O)N2C(C(=O)O)=C(S[C@@H]3CN[C@H](CNS(N)(=O)=O)C3)[C@H](C)[C@H]12 [DORIPENEM]	3.1 µg/mL (≈ 7.37 µM)

These compounds were tested on Pseudomonas aeruginosa (assay: Antimicrobial activity against Pseudomonas aeruginosa PAO1 IPM46 harboring oprD gene after 18 hrs by agar dilution method). Details: PAO1 IPM46, 18 h.
Type: functional

Compound	MIC
CC(C)(O/N=C(\C(=O)N[C@@H]1C(=O)N2C(C(=O)[O-])=C(C[n+]3ccccc3)CS[C@H]12)c1csc(N)n1)C(=O)O [CEFTAZIDIME]	1.6 µg/mL (≈ 2.93 µM)
C[C@@H](O)[C@H]1C(=O)N2C(C(=O)O)=C(S[C@@H]3CN[C@H](CNS(N)(=O)=O)C3)[C@H](C)[C@H]12 [DORIPENEM]	0.8 µg/mL (≈ 1.9 µM)

Each compound was assayed on Pseudomonas aeruginosa (assay: Antimicrobial activity against wild-type Pseudomonas aeruginosa GP37 after 18 hrs by agar dilution method). Details: GP37, 18 h.
Type: functional
Procedure, shortened: as §1

Compound	MIC
CC(C)(O/N=C(\C(=O)N[C@@H]1C(=O)N2C(C(=O)[O-])=C(C[n+]3ccccc3)CS[C@H]12)c1csc(N)n1)C(=O)O [CEFTAZIDIME]	1.6 µg/mL (≈ 2.93 µM)
C[C@@H](O)[C@H]1C(=O)N2C(C(=O)O)=C(S[C@@H]3CN[C@H](CNS(N)(=O)=O)C3)[C@H](C)[C@H]12 [DORIPENEM]	0.2 µg/mL (≈ 0.476 µM)

Each compound was assayed on Pseudomonas aeruginosa (assay: Antimicrobial activity against Pseudomonas aeruginosa GP61KT51 harboring oprD,mexAB-oprM gene after 18 hrs by agar dilution method). Details: GP61KT51, 18 h.
Type: functional

Compound	MIC
CC(C)(O/N=C(\C(=O)N[C@@H]1C(=O)N2C(C(=O)[O-])=C(C[n+]3ccccc3)CS[C@H]12)c1csc(N)n1)C(=O)O [CEFTAZIDIME]	12.5 µg/mL (≈ 22.9 µM)
C[C@@H](O)[C@H]1C(=O)N2C(C(=O)O)=C(S[C@@H]3CN[C@H](CNS(N)(=O)=O)C3)[C@H](C)[C@H]12 [DORIPENEM]	1.6 µg/mL (≈ 3.8 µM)

These compounds were tested on Pseudomonas aeruginosa (assay: Antimicrobial activity against wild-type Pseudomonas aeruginosa GP20 after 18 hrs by agar dilution method). Details: GP20, 18 h.
Type: functional
Procedure, shortened: as §1

Compound	MIC
CC(C)(O/N=C(\C(=O)N[C@@H]1C(=O)N2C(C(=O)[O-])=C(C[n+]3ccccc3)CS[C@H]12)c1csc(N)n1)C(=O)O [CEFTAZIDIME]	1.6 µg/mL (≈ 2.93 µM)
C[C@@H](O)[C@H]1C(=O)N2C(C(=O)O)=C(S[C@@H]3CN[C@H](CNS(N)(=O)=O)C3)[C@H](C)[C@H]12 [DORIPENEM]	0.2 µg/mL (≈ 0.476 µM)

What follows are compounds tested on Pseudomonas aeruginosa (assay: Antimicrobial activity against Pseudomonas aeruginosa PAO1 SO20 harboring mexAB-oprM gene after 18 hrs by agar dilution method). Details: PAO1 SO20, 18 h.
Type: functional

Compound	MIC
CC(C)(O/N=C(\C(=O)N[C@@H]1C(=O)N2C(C(=O)[O-])=C(C[n+]3ccccc3)CS[C@H]12)c1csc(N)n1)C(=O)O [CEFTAZIDIME]	6.3 µg/mL (≈ 11.5 µM)
C[C@@H](O)[C@H]1C(=O)N2C(C(=O)O)=C(S[C@@H]3CN[C@H](CNS(N)(=O)=O)C3)[C@H](C)[C@H]12 [DORIPENEM]	0.4 µg/mL (≈ 0.951 µM)

What follows are compounds tested on Pseudomonas aeruginosa (assay: Antimicrobial activity against Pseudomonas aeruginosa PAO1 after 18 hrs by agar dilution method). Details: PAO1, 18 h.
Type: functional
Procedure, shortened: as §1

Compound	MIC
CC(C)(O/N=C(\C(=O)N[C@@H]1C(=O)N2C(C(=O)[O-])=C(C[n+]3ccccc3)CS[C@H]12)c1csc(N)n1)C(=O)O [CEFTAZIDIME]	1.6 µg/mL (≈ 2.93 µM)
C[C@@H](O)[C@H]1C(=O)N2C(C(=O)O)=C(S[C@@H]3CN[C@H](CNS(N)(=O)=O)C3)[C@H](C)[C@H]12 [DORIPENEM]	0.2 µg/mL (≈ 0.476 µM)

The compounds below were run on Pseudomonas aeruginosa (assay: Antimicrobial activity against wild-type Pseudomonas aeruginosa GP61 after 18 hrs by agar dilution method). Details: GP61, 18 h.
Type: functional
Procedure, shortened: as §1

Compound	MIC
CC(C)(O/N=C(\C(=O)N[C@@H]1C(=O)N2C(C(=O)[O-])=C(C[n+]3ccccc3)CS[C@H]12)c1csc(N)n1)C(=O)O [CEFTAZIDIME]	3.1 µg/mL (≈ 5.67 µM)
C[C@@H](O)[C@H]1C(=O)N2C(C(=O)O)=C(S[C@@H]3CN[C@H](CNS(N)(=O)=O)C3)[C@H](C)[C@H]12 [DORIPENEM]	0.8 µg/mL (≈ 1.9 µM)

What follows are compounds tested on Pseudomonas aeruginosa (assay: Antimicrobial activity against wild-type Pseudomonas aeruginosa GP4 after 18 hrs by agar dilution method). Details: GP4, 18 h.
Type: functional
Procedure, shortened: as §1

Compound	MIC
CC(C)(O/N=C(\C(=O)N[C@@H]1C(=O)N2C(C(=O)[O-])=C(C[n+]3ccccc3)CS[C@H]12)c1csc(N)n1)C(=O)O [CEFTAZIDIME]	1.6 µg/mL (≈ 2.93 µM)
C[C@@H](O)[C@H]1C(=O)N2C(C(=O)O)=C(S[C@@H]3CN[C@H](CNS(N)(=O)=O)C3)[C@H](C)[C@H]12 [DORIPENEM]	0.2 µg/mL (≈ 0.476 µM)

These compounds were tested on Pseudomonas aeruginosa (assay: Antimicrobial activity against Pseudomonas aeruginosa PAO1 KTL harboring oprD gene after 18 hrs by agar dilution method). Details: not given.
Type: functional
Procedure, shortened: (§2)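 Carbapenem-resistant mutants were isolated on carbapenem-containing AB3 agar after 10^6-fold dilution and broth culture, with or without ciprofloxacin or ofloxacin. Randomly picked colonies were checked for MIC by agar dilution following CLSI guidelines, with 18 h incubation at 37°C. PAO1KTL and PAO1KTS came from meropenem selection without fluoroquinolone.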

Compound	MIC
CC(C)(O/N=C(\C(=O)N[C@@H]1C(=O)N2C(C(=O)[O-])=C(C[n+]3ccccc3)CS[C@H]12)c1csc(N)n1)C(=O)O [CEFTAZIDIME]	1.6 µg/mL (≈ 2.93 µM)
C[C@@H](O)[C@H]1C(=O)N2C(C(=O)O)=C(S[C@@H]3CN[C@H](CNS(N)(=O)=O)C3)[C@H](C)[C@H]12 [DORIPENEM]	0.8 µg/mL (≈ 1.9 µM)

The compounds below were run on Pseudomonas aeruginosa (assay: Antimicrobial activity against Pseudomonas aeruginosa GP20KT21 harboring oprD gene after 18 hrs by agar dilution method). Details: GP20KT21, 18 h.
Type: functional
Procedure, shortened: as §2

Compound	MIC
CC(C)(O/N=C(\C(=O)N[C@@H]1C(=O)N2C(C(=O)[O-])=C(C[n+]3ccccc3)CS[C@H]12)c1csc(N)n1)C(=O)O [CEFTAZIDIME]	1.6 µg/mL (≈ 2.93 µM)
C[C@@H](O)[C@H]1C(=O)N2C(C(=O)O)=C(S[C@@H]3CN[C@H](CNS(N)(=O)=O)C3)[C@H](C)[C@H]12 [DORIPENEM]	1.6 µg/mL (≈ 3.8 µM)

Each compound was assayed on Pseudomonas aeruginosa (assay: Antimicrobial activity against Pseudomonas aeruginosa PAO1 KTS harboring mexAB-oprM gene after 18 hrs by agar dilution method). Details: not given.
Type: functional
Procedure, shortened: as §2

Compound	MIC
CC(C)(O/N=C(\C(=O)N[C@@H]1C(=O)N2C(C(=O)[O-])=C(C[n+]3ccccc3)CS[C@H]12)c1csc(N)n1)C(=O)O [CEFTAZIDIME]	6.3 µg/mL (≈ 11.5 µM)
C[C@@H](O)[C@H]1C(=O)N2C(C(=O)O)=C(S[C@@H]3CN[C@H](CNS(N)(=O)=O)C3)[C@H](C)[C@H]12 [DORIPENEM]	0.4 µg/mL (≈ 0.951 µM)

The compounds below were run on Pseudomonas aeruginosa (assay: Antimicrobial activity against Pseudomonas aeruginosa GP62KT41 harboring oprD gene after 18 hrs by agar dilution method). Details: GP62KT41, 18 h.
Type: functional
Procedure, shortened: as §2

Compound	MIC
CC(C)(O/N=C(\C(=O)N[C@@H]1C(=O)N2C(C(=O)[O-])=C(C[n+]3ccccc3)CS[C@H]12)c1csc(N)n1)C(=O)O [CEFTAZIDIME]	1.6 µg/mL (≈ 2.93 µM)
C[C@@H](O)[C@H]1C(=O)N2C(C(=O)O)=C(S[C@@H]3CN[C@H](CNS(N)(=O)=O)C3)[C@H](C)[C@H]12 [DORIPENEM]	0.8 µg/mL (≈ 1.9 µM)

Each compound was assayed on Pseudomonas aeruginosa (assay: Antimicrobial activity against Pseudomonas aeruginosa GP37KT31 harboring oprD gene after 18 hrs by agar dilution method). Details: GP37KT31, 18 h.
Type: functional
Procedure, shortened: as §2

Compound	MIC
CC(C)(O/N=C(\C(=O)N[C@@H]1C(=O)N2C(C(=O)[O-])=C(C[n+]3ccccc3)CS[C@H]12)c1csc(N)n1)C(=O)O [CEFTAZIDIME]	1.6 µg/mL (≈ 2.93 µM)
C[C@@H](O)[C@H]1C(=O)N2C(C(=O)O)=C(S[C@@H]3CN[C@H](CNS(N)(=O)=O)C3)[C@H](C)[C@H]12 [DORIPENEM]	1.6 µg/mL (≈ 3.8 µM)
